One assay addresses D(1A) dopamine receptor (Homo sapiens, UniProt P21728). In words: Binding affinity to dopamine D1 receptor.
The target in assay [1] is T1, Adrenergic receptor alpha-1 (Homo sapiens, UniProt P35348+P25100+P35368).
T1 sequence (P35348 whole entry): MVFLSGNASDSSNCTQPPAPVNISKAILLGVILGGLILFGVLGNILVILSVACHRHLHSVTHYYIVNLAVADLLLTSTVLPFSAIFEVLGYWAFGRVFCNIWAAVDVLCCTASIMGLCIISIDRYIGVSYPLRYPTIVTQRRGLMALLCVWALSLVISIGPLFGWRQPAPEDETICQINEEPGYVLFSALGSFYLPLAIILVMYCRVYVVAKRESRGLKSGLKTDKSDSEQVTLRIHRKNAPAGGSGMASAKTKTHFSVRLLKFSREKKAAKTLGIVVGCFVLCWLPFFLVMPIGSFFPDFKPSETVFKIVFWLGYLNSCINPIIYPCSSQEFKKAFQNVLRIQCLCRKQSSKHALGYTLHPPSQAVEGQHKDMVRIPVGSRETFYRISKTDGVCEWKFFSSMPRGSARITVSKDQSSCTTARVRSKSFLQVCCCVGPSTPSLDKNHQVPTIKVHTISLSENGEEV
T1 sequence (P25100 whole entry): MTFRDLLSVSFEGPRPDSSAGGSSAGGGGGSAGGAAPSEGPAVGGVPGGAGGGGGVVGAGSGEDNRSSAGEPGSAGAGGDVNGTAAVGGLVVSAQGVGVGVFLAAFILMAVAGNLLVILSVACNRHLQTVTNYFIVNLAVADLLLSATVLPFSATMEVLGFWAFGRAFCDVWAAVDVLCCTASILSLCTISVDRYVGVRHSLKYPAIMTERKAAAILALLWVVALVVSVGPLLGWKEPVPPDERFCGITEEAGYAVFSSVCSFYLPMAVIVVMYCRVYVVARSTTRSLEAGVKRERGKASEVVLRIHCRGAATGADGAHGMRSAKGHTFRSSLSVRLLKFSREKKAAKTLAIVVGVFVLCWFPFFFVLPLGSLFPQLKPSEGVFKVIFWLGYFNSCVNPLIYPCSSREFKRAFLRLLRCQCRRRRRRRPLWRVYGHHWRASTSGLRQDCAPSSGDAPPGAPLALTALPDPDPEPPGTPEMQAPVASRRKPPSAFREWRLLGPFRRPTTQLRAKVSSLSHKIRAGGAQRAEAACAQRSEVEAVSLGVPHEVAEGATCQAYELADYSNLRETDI
T1 sequence (P35368 whole entry): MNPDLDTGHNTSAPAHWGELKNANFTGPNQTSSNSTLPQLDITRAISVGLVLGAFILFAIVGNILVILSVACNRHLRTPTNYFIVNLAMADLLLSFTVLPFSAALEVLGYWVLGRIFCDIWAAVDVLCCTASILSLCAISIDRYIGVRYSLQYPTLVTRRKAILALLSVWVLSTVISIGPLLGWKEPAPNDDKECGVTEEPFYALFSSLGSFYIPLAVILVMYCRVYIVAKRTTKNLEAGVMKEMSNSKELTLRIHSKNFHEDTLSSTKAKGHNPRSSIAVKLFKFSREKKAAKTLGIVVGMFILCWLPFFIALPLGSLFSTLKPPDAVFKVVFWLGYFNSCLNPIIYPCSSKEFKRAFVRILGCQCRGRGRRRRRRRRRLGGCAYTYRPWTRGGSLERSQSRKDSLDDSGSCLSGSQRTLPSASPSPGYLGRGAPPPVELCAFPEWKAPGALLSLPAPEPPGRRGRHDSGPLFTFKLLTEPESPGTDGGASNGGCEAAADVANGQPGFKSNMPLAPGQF
In words: Binding affinity to adrenergic alpha-1 receptor. In kind it is protein assay.

The target in assay [2] is T2, Alpha-1A adrenergic receptor (Rattus norvegicus) (UniProt P43140).
T2 sequence (whole entry): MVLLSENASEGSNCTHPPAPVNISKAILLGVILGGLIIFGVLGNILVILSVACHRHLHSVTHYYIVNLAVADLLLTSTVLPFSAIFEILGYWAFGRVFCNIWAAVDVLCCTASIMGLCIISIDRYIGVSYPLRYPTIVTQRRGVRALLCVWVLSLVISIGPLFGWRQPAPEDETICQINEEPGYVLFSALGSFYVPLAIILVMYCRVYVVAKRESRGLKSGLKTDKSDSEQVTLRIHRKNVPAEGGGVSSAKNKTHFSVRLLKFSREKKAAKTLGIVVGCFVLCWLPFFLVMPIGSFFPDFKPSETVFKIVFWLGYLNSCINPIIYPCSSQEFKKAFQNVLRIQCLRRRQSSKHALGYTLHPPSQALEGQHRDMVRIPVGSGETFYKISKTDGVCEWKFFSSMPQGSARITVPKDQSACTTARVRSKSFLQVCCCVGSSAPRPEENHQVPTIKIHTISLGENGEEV
Nature of the assay: Antagonistic activity at ADRA1A in isolated rat prostatic vas deferens. In kind it is functional, tissue-based. In a few lines: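 Antagonism in isolated rat tissues: prostatic vas deferens (α1A), spleen (α1B), thoracic aorta (α1D). Each compound tested at a single concentration, and each concentration was investigated at least four times. pKb was calculated by the van Rossum method. pA2 was derived from Arunlakshana–Schild plots. WB4101 was used as the standard.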

Assay [3] addresses Alpha adrenergic receptor 1A and 1D (Rattus norvegicus) (UniProt P23944+P43140). Nature of the assay: Selectivity for ADRA1D over ADRA1A. Type of assay: protein assay. In a few lines: (§1)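 Subtype selectivity is the antilog of the difference between the pKb values at α1A, α1B and α1D, measured in isolated rat prostatic vas deferens, spleen and thoracic aorta.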
The target in assay [4] is T3, 5-hydroxytryptamine receptor 1A (Homo sapiens, UniProt P08908).
T3 sequence (P08908 whole entry): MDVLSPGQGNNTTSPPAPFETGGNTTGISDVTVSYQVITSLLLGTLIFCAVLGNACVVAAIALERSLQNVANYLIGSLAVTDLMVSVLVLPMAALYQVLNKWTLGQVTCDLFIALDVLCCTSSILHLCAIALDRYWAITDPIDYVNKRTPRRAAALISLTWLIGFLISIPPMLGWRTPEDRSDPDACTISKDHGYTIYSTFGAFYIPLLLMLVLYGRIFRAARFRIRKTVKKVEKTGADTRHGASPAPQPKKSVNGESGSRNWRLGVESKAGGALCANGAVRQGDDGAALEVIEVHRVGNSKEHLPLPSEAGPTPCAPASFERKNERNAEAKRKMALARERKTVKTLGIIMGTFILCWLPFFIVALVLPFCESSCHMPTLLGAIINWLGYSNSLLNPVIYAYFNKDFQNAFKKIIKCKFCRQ
In words: Binding affinity to 5HT1A.

The target of a further assay is D(2) dopamine receptor (Homo sapiens, UniProt P14416). In words: Binding affinity to dopamine D2 receptor.
Assay [5] is filed under the species Homo sapiens. Nature of the assay: Selectivity for 5HT1A over adrenergic alpha-1 receptor. Put shortly:
(§2)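 Selectivity is the ratio of Ki at 5-HT1A, D1 or D2 to Ki at α1. Ki values are means (±SD) of three separate experiments.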

Assay [6] concerns the target Alpha adrenergic receptor 1A and 1B (Rattus norvegicus) (UniProt P15823+P43140). In words: Selectivity for ADRA1B over ADRA1A. In kind it is protein assay. Put shortly:
as §1

The species entered for assay [7] is Homo sapiens. In words: Selectivity for dopamine D1 over adrenergic alpha-1 receptor. Put shortly:
as §2

A short description of assay [8]: Selectivity for dopamine D2 over adrenergic alpha-1 receptor. Put shortly:
as §2

One may read the Ki as the equilibrium dissociation constant of an inhibitor or competing ligand from its target. Lower therefore signals tighter binding. The term pKb denotes the Kb on a negative log10 scale, so that one unit is a factor of ten. Low values mean a high Kb, high ones a low Kb.

Sequence of D(1A) dopamine receptor (P21728 whole entry): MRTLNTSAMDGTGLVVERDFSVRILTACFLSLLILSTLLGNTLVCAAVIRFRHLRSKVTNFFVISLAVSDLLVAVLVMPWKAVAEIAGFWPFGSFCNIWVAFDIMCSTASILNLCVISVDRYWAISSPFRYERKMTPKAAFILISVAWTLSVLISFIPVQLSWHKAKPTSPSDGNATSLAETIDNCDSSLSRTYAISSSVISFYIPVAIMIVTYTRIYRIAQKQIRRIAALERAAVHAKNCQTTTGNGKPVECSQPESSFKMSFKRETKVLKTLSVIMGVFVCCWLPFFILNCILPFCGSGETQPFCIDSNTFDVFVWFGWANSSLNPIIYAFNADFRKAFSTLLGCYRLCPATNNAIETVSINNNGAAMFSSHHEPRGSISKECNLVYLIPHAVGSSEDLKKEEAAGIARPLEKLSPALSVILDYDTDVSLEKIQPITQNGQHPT
Sequence of D(2) dopamine receptor (P14416 whole entry): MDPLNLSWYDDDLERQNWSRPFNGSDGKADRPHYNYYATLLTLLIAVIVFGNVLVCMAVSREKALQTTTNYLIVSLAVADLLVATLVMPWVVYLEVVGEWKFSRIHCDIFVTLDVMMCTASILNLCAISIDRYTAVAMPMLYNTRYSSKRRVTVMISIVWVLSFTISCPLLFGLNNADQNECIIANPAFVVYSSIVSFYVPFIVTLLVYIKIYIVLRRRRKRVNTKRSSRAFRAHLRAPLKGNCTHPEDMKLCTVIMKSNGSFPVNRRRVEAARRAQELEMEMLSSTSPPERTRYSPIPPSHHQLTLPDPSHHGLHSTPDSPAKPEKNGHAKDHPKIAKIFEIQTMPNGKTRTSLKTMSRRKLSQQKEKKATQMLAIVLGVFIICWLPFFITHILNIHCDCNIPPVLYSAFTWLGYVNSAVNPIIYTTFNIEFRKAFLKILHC
Sequence of Alpha adrenergic receptor 1A and 1B (Rattus norvegicus) (P15823 whole entry, looked up, one chain of several): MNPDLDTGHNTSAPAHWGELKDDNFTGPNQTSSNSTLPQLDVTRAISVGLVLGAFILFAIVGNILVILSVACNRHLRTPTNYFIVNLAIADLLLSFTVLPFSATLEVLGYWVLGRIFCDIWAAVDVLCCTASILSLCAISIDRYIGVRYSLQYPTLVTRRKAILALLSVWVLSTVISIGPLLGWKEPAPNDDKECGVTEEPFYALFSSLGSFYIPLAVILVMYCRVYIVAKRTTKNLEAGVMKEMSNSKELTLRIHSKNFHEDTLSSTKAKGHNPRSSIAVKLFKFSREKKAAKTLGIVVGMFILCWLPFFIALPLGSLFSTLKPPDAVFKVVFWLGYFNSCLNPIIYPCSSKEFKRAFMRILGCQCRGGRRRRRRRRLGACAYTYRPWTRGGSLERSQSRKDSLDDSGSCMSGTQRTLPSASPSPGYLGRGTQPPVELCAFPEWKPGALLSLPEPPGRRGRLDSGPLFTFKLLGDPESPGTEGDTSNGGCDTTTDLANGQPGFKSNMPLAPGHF
Sequence of Alpha adrenergic receptor 1A and 1D (Rattus norvegicus) (P23944 whole entry, looked up, one chain of several): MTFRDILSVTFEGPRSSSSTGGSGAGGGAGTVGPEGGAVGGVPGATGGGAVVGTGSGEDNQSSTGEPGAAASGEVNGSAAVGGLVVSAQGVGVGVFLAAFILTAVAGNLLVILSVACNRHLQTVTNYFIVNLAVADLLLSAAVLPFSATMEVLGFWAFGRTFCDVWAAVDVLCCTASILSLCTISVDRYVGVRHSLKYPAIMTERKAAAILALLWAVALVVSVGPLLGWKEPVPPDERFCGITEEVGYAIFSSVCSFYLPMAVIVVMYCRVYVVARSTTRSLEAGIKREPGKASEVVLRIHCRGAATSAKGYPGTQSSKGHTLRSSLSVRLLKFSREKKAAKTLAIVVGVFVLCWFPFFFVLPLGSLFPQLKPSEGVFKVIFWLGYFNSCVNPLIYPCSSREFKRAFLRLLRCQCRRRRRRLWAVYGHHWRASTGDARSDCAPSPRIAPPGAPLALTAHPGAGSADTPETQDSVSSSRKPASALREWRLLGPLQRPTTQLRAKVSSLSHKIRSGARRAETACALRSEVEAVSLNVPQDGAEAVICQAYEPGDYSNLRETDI

Take `Cc1ccc(-c2cc3[nH]c(=O)n(CCN4CCN(c5ccccc5Cl)CC4)c(=O)c3[nH]2)cc1`: the Ki is over 10000 nM on D(1A) dopamine receptor, 17.26 nM in assay [1], over 10000 nM in assay [4] and over 10000 nM at D(2) dopamine receptor. In assay [2], this compound showed a pKb of 6.72. In addition, the Ratio pKb in [3] came out at 0.5; in assay [6], 0.4. For the same compound, the Ratio Ki (in the assay listed under Homo sapiens [5]; in the assay listed under Homo sapiens [7]; in assay [8]) was over 500 each time.
As to `Cc1ccc(-c2cc3c(=O)n(CCN4CCN(c5ccccc5Cl)CC4)c(=O)[nH]c3[nH]2)cc1`, the Ki on D(1A) dopamine receptor turned out to be 389 nM; in assay [1], 11.71 nM; in [4] it was 1810 nM; on D(2) dopamine receptor, 1720 nM. The compound further had a pKb in [2] of 7.25. For the same compound, the values for the Ratio pKb in assay [3] and in assay [6] were 3 and 2, respectively. Besides, the figures for the Ratio Ki (in the assay filed under Homo sapiens [5]; in the assay filed under Homo sapiens [7]; in assay [8]) were 155, 33 and 147, respectively.
As to `O=c1[nH]c2[nH]c(-c3ccc(Cl)cc3)cc2c(=O)n1CCN1CCN(c2ccccc2Cl)CC1`, the Ki at D(1A) dopamine receptor amounted to 544 nM; in [1], 2.64 nM; in assay [4], 1510 nM; on D(2) dopamine receptor, 2370 nM. Moreover, the pKb in assay [2] came to 6.41. Also, the Ratio pKb in [3] stood at 18; in [6], 2. Further, the Ratio Ki stood at 573 in the assay listed under Homo sapiens [5], 206 in the assay listed under Homo sapiens [7] and 898 in assay [8].
Take `COc1ccc(-c2cc3c(=O)n(CCN4CCN(c5ccccc5Cl)CC4)c(=O)[nH]c3[nH]2)cc1`: the Ki at D(1A) dopamine receptor amounted to 272 nM; in [1], 16.4 nM; in [4], 1070 nM; at D(2) dopamine receptor, 165 nM. In [2], this compound displayed a pKb of 7.48. The Ratio pKb in assay [3] was 2; in [6], 4. Also, the Ratio Ki in the assay listed under Homo sapiens [5] was determined as 65; in the assay filed under Homo sapiens [7] it was 17; in [8], 10.

The values are drawn from ChEMBL document CHEMBL1148546, “3-Arylpiperazinylethyl-1H-pyrrolo[2,3-d]pyrimidine-2,4(3H,7H)-dione derivatives as novel, high-affinity and selective alpha(1)-adrenoceptor ligands” (Bioorg Med Chem Lett, 2006).
